Results reported in ChEMBL document CHEMBL4229410, “Facile construction of fused benzimidazole-isoquinolinones that induce cell-cycle arrest and apoptosis in colorectal cancer cells” (Bioorg Med Chem, 2018).

Tests used:
[1] = test system: SW-620; assay: Growth inhibition of human SW620 cells by MTT assay; format: functional
Outline: (§1)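 MTT viability assay: 3×10³ cells/well were pre-incubated for 24 h, then exposed to 0, 12.5, 25, 50, 100 or 200 μM for 12, 24, 48 or 72 h. MTT was added at 0.5 mg/mL final for 4 h, formazan dissolved in DMSO, and absorbance read at 570 nm. GI₅₀ was taken from growth-inhibition curves; mean ± SD of three independent experiments, each in sextuplicate.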

[2] = test system: HT-29; assay: Growth inhibition of human HT-29 cells by MTT assay; format: functional; outline: as §1

| GI50 [1] [µM] | GI50 [2] [µM] | Compound |
| --- | --- | --- |
| 47.6 | 51.3 | O=C(c1cccs1)N(c1c2ccccc2c(=O)n2c1[nH]c1ccccc12)C1CC1 |
| 57.9 | 61.3 | O=C(c1cccnc1)N(c1ccccc1Br)c1c2ccccc2c(=O)n2c1[nH]c1ccccc12 |
| > 100 | > 100 | O=C(c1ccccc1)N(c1ccccc1)c1c2ccccc2c(=O)n2c1[nH]c1ccccc12 |
| 52.7 | 59.8 | CC(C)CN(C(=O)c1ccccc1C(=O)O)c1c2ccccc2c(=O)n2c1[nH]c1ccccc12 |
| 48.9 | 52.3 | O=C(c1ccncc1)N(CCc1ccccc1)c1c2ccccc2c(=O)n2c1[nH]c1ccccc12 |
| 69.7 | 74.3 | O=C(c1ccccc1)N(Cc1ccccc1)c1c2ccccc2c(=O)n2c1[nH]c1ccccc12 |
| > 100 | > 100 | O=C(Nc1c2ccccc2c(=O)n2c1[nH]c1ccccc12)c1ccccc1 |
| 53.5 | 52.8 | CC(C)CN(C(=O)c1ccco1)c1c2ccccc2c(=O)n2c1[nH]c1ccccc12 |
| 46.9 to 100 | 57.2 to 100 | CC(=O)N(c1ccccc1Br)c1c2ccccc2c(=O)n2c1[nH]c1ccccc12 |
| 46 to 100 | 43.7 to 100 | O=C(c1ccco1)N(c1ccccc1Br)c1c2ccccc2c(=O)n2c1[nH]c1ccccc12 |
| 44.1 | 49.5 | CC(C)CN(C(=O)c1cccs1)c1c2ccccc2c(=O)n2c1[nH]c1ccccc12 |
